Test results published in article PMC8208316 (Chemical Science, 2021).
Values joined by “and” are separate entries in the source; they are usually repeats but may differ in a detail not shown here. Equal values may be shown once. Values belong to the compound of their own block, whether it stands above or below them.

Experiments:
[1] = system: H9c2 cardiac myoblasts; experiment: Protection from H2O2-mediated oxidative stress, Sytox green viability assay; type: cell-based, rat; conditions: pretreatment 4 and 8 h, then H2O2 200 μM
[2] = COS release in the presence of thiols by membrane inlet mass-spectrometry; type: physicochemical; conditions: 50 μM precursor, NAC 0.25 mM, PBS pH 7.4, 37 °C
[3] = Kinetics of RSSH release; type: physicochemical; conditions: for half-life at 100 µM: phosphate buffered saline with MMTS (1 mM) as RSSH trap, pH 7.4; for phenol byproduct 4a–f yield: precursor 100 μM, MMTS 1 mM, pH 7.4 PBS containing DTPA, HPLC
Procedure, shortened: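 Test compound (100 μM) incubated at 37 °C with MMTS (1 mM) as RSSH trap in PBS (pH 7.4, 100 mM) containing DTPA (100 μM). Timed aliquots quenched with 0.1% formic acid and analysed by HPLC: precursor at 240 nm, phenol at 275 nm. First-order rate constants from single-exponential fits; average of three experiments.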

[4] = Decomposition of precursors in the presence of thiol; type: physicochemical
[5] = system: H9c2 cardiac myoblasts; experiment: Intracellular sulfane sulfur detection using the SSP4 probe; type: cell-based, rat
Procedure, shortened: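 H9c2 cells loaded with SSP4 (20 μM) plus CTAB (500 μM) for 20 min, then washed with serum-free medium. Test compound added at 0–200 μM. Plate-reader fluorescence (ex 482 nm, em 515 nm) read at set times over 3 h and normalised to the 0 μM value at each time. Mean ± SEM, n = 3 per group, three independent experiments.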

[6] = system: H9c2 cardiac myoblasts; experiment: Protection from H2O2-mediated oxidative stress, CCK-8 viability assay; type: cell-based, rat
[7] = 10 equiv. MMTS, PBS pH 7.4, 100 mM, 37 °C

SMILES: COC(=O)C(CSSSCC(NC(C)=O)C(=O)OC)NC(C)=O [N-Ac-OMe-Cys-(S)3, N-acetyl O-methyl cysteine trisulfide, reference compound]
SSP4 fluorescence signal in H9c2 cells compared with 1a [5]: higher fluorescence signal

SMILES: COC(=O)C(NC(C)=O)C(C)(C)SSC(=O)OCc1ccccc1 (stereo not drawn) [compound 8]
COS generation in the presence of NAC (comparison) [2]: slower COS generation
half-life at 100 µM [3]: 37.2 ± 1.57 h
decomposition rate in the presence of thiol with respect to 1a ([4]; in the presence of thiol): about six times slower

SMILES: Oc1ccccc1 [phenol, reference compound]
protection against H2O2-mediated toxicity (cell viability, CCK-8) ([6]; 50 μM for 4 and 8 h, then H2O2 200 μM 2 h): no protective effect

The next lines start with results.

COS production with respect to precursor 13 [2]: approximately 20%
k, disappearance of precursor (first-order) [3, 7]: 0.00539 min⁻¹
k, formation of phenol (first-order) [3, 7]: 0.00533 min⁻¹
half-life at 100 µM [3]: 2.15 ± 0.0333 h
phenol byproduct 4a–f yield ([3]; 37 °C): 92% and 92 ± 2%
formation of byproduct 9a (indication of RSSH yield) ([4]; 5 equiv. N-acetylcysteine methyl ester): 53%
SMILES: COC(=O)C(NC(C)=O)C(C)(C)SSC(=O)Oc1ccccc1 (stereo not drawn) [1a]
protection against H2O2-mediated toxicity (Sytox) [1]: consistently shows protective effects
SSP4 fluorescence signal (intracellular sulfane sulfur) ([5]; 50 μM): did not observe a significant increase
SSP4 fluorescence intensity (intracellular sulfane sulfur) ([5]; 100 and 200 μM, over 3 h): dose-dependent increases in fluorescence intensity
protection against H2O2-mediated toxicity (cell viability, CCK-8) ([6]; pretreatment 5 μM for 8 h, then H2O2 200 μM): shows protection
protection against H2O2-mediated toxicity (cell viability, CCK-8) ([6]; pretreatment 4 h (0–50 μM), then H2O2 200 μM 2 h): dose-dependent decrease of H2O2-induced toxicity

half-life at 100 µM [3]: 2.28 ± 0.0667 h
phenol byproduct 4a–f yield ([3]; 37 °C): 93 ± 4%
SMILES: COC(=O)C(NC(C)=O)C(C)(C)SSC(=O)Oc1ccc(C)cc1 (stereo not drawn) [1b]

half-life at 100 µM [3]: 2.45 ± 0.0333 h
phenol byproduct 4a–f yield ([3]; 37 °C): 92 ± 1%
SMILES: COC(=O)C(NC(C)=O)C(C)(C)SSC(=O)Oc1ccc(OC)cc1 (stereo not drawn) [1c]

half-life at 100 µM [3]: 1.6 ± 0.05 h
phenol byproduct 4a–f yield ([3]; 37 °C): 96 ± 6%
SMILES: COC(=O)C(NC(C)=O)C(C)(C)SSC(=O)Oc1ccc(F)cc1 (stereo not drawn) [1d]

half-life at 100 µM [3]: 0.467 ± 0.0167 h
phenol byproduct 4a–f yield ([3]; 37 °C): 97 ± 2%
SMILES: COC(=O)C(NC(C)=O)C(C)(C)SSC(=O)Oc1ccc(C#N)cc1 (stereo not drawn) [1f]
